Consider 22 compounds from ChEMBL document CHEMBL1124994, “New and versatile approaches to the synthesis of CPP-related competitive NMDA antagonists. Preliminary structure-activity relationships and pharmacological evaluation” (J Med Chem, 1990).

Test [1] addresses Glutamate NMDA receptor. The test is described as follows: Inhibition of N-methyl-D-aspartate glutamate receptor by using [3H]CPP as a radioligand from the rat cortical membranes. Format: cell membranes, Membrane.
For test [2], the target named is T1, Glutamate NMDA receptor (Rattus norvegicus) (UniProt P35439+Q00959+Q00960+Q00961+Q62645+Q8VHN2+Q9R1M7). The test is described as follows: Binding affinity for glutamate-stimulated TCP binding site of N-methyl-D-aspartate glutamate receptor from rat brain by using [3H]-TCP as radioligand; ant = antagonist. Conditions: filed as antagonist. Summed up: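 Crude synaptic membranes from rat whole brain minus cerebellum and brainstem, stored at -70 °C, treated with 0.01% Triton X-100 in 50 mM Tris-HCl pH 7.6 at 37 °C for 30 min, then washed. Incubated with 15 mg tissue and 1 nM [3H]TCP in 5 mM Tris-HCl pH 8.0 for 1 h at 25 °C. Filtered on PEI-treated filters, counted by scintillation. Nonspecific binding: 100 µM (+)-SKF 10047.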

The target of test [3] is Glutamate NMDA receptor. The test is described as follows: Compound was tested for inhibition of N-methyl-D-aspartate glutamate receptor by using [3H]CPP as a radioligand from the rat cortical membranes. The class given is cell membranes, Membrane.
In test [4] the target is Glutamate NMDA receptor. The test can be described thus: Binding affinity was determined by the ability to displace [3H]-CPP from N-methyl-D-aspartate glutamate receptor of rat brain. Summed up: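 Radioligand displacement of [3H]CPP from rat cortical crude synaptic membranes.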
Test [5] has as its target Glutamate NMDA receptor. The test can be described thus: Compound was tested for inhibition of [3H]CPP binding from N-methyl-D-aspartate glutamate receptor in the rat cortical membranes. Format: cell membranes, Membrane.
Test [6] addresses T1, Glutamate NMDA receptor (Rattus norvegicus). Conditions: filed as agonist.
For test [7] the target is unchanged. The test can be described thus: Binding affinity for glutamate-stimulated TCP binding site of N-methyl-D-aspartate glutamate receptor from rat brain by using [3H]TCP as radioligand; Antagonist. Conditions: filed as antagonist. Summed up:
(§1)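 Rat whole brain minus cerebellum and brain stem; crude synaptic membranes stored at -70 °C, then treated with 0.01% Triton X-100 in 50 mM Tris-HCl pH 7.6 for 30 min at 37 °C and washed three times. Incubation with 15 mg wet tissue and 1 nM [3H]TCP in 5 mM Tris-HCl pH 8.0, 1 h, 25 °C. Filtration through PEI-treated glass-fiber filters, scintillation counting. Nonspecific binding defined with 100 µM (+)-SKF 10047.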

For test [8] the target is unchanged. The test can be described thus: Binding affinity for glutamate-stimulated TCP binding site of N-methyl-D-aspartate glutamate receptor from rat brain by using [3H]TCP as radioligand;Antagonist. Conditions: filed as antagonist. Put shortly: as §1
Test [9] has the same target. The test is described as follows: Binding affinity for glutamate-stimulated TCP binding site of N-methyl-D-aspartate glutamate receptor from rat brain by using [3H]TCP as radioligand; Agonist. The note with it: filed as agonist. Summed up:
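Rat whole brain minus cerebellum and brainstem, crude synaptic membranes stored at -70 °C; thawed, treated with 0.01% Triton X-100 in 50 mM Tris-HCl pH 7.6 at 37 °C for 30 min, washed ≥3 times. Test agents incubated with 15 mg tissue (wet weight) and [3H]TCP 1 nM in 5 mM Tris-HCl pH 8.0, 1 h, 25 °C. Filtration, scintillation counting; nonspecific binding with 100 μM (+)-SKF 10047.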

A value given as a limit tells only on which side of the number the result lay.

Usually IC50 stands for the concentration that gives 50% inhibition. `O=C(O)C1CN(c2cccc(P(=O)(O)O)c2)CCN1` (stereo not given) had an IC50 in test [1] of 83 µM.
In test [1], `NC(CCCCCP(=O)(O)O)C(=O)O` (stereo not given) [AP-7] yielded an IC50 of 0.76 µM. For the same compound, in test [2], the GSTCP activity result is “Antagonist”.
In the case of `O=C(O)C1CN(CCCP(=O)(O)O)CCN1CCCCC(c1ccccc1)c1ccccc1` (stereo not given), the IC50 in test [1] was greater than 100 µM.
For `O=C(O)C1CN(CCCP(=O)(O)O)CCN1CCC(c1ccccc1)c1ccccc1` (stereo not given), the IC50 in test [3] is greater than 100 µM.
For `O=C(O)C1CN(Cc2cccc(CP(=O)(O)O)c2)CCN1` (stereo not given), in test [1], the IC50 is greater than 100 µM.
As for `NC(CCCP(=O)(O)O)C(=O)O` (stereo not given), in test [2], the GSTCP activity entry is “Antagonist”. The IC50 in test [4] came out at 0.29 µM.
Take `CN[C@H](CC(=O)O)C(=O)O` [N-METHYL-D-ASPARTIC ACID (NMDA)]: in [5], the IC50 was 4.55 µM. For the same compound, the GSTCP activity entry in test [6] is “Agonist”.
Take `N[C@@H](CCC(=O)O)C(=O)O`: in [6], the GSTCP activity entry was “Agonist”.
`O=C(O)CN1CCNC(C(=O)O)C1` (stereo not given) displayed an IC50 in [1] of 16 µM. The GSTCP activity result in [7] is “Antagonist”.
Turning to `CN1CCN(CCCP(=O)(O)O)CC1C(=O)O` (stereo not given), the IC50 in test [1] was determined as 47.7 µM.
On the same count and under the same terms, as for `O=C(O)c1ccccc1C(=O)N1CCNC(C(=O)O)C1` (stereo not given), the figure is greater than 100 µM.
Turning to `O=C(O)C1CN(CCP(=O)(O)O)CCN1` (stereo not given), the IC50 in [1] came out at 9.8 µM. Besides, the GSTCP activity result in test [7] is “Antagonist”.
The compound `O=C(O)C1CN(c2ccccc2P(=O)(O)O)CCN1` (stereo not given) returned an IC50 in test [3] greater than 100 µM.
Consider `O=C(O)C1CN(CCCCP(=O)(O)O)CCN1` (stereo not given), for which the concentration for half-maximal inhibition (IC50) in [1] was found to be 48 µM. The GSTCP activity result in test [7] is “Antagonist”.
Regarding `O=C(O)CCCN1CCNC(C(=O)O)C1` (stereo not given), the IC50 in test [1] turned out to be 0.85 µM. The GSTCP activity result in test [8] is “Antagonist”.
`O=C(O)C1CN(CP(=O)(O)O)CCN1` (stereo not given) came in with an IC50 in test [3] of 0.32 µM. Also, the GSTCP activity entry in [7] is “Antagonist”.
Take `O=C(O)C1CN(CCCP(=O)(O)O)CCN1CCCCc1ccccc1` (stereo not given): the IC50 in test [1] was greater than 100 µM.
`O=C(O)C1CN(C(c2ccccc2)P(=O)(O)O)CCN1` (stereo not given): the IC50 in test [1] came to 5.8 µM; in [5], 13.3 µM. Besides, the GSTCP activity entry in test [7] was “Antagonist”.
Compound `O=C(O)[C@@H]1C[C@H](CP(=O)(O)O)CCN1` [SELFOTEL] came in with an IC50 in [1] of 0.065 µM. For the same compound, the GSTCP activity result in [7] is “Antagonist”.
In test [1], `CP(=O)(O)CCCN1CCNC(C(=O)O)C1` (stereo not given) yielded an IC50 of 0.78 µM. The GSTCP activity result in test [2] was “Antagonist”.
In turn, `O=C(O)C1CN(CCCP(=O)(O)O)CCN1CCC=C(c1ccccc1)c1ccccc1` (stereo not given) came in with an IC50 in test [1] greater than 100 µM.
In test [1], `O=C(O)C1CN(CCCP(=O)(O)O)CCN1` (stereo not given) yielded an IC50 of 0.079 µM. For the same compound, the GSTCP activity result in test [9] was “Agonist”.
